From ChEMBL document CHEMBL4819003, “Optimization of novel oxidative DIMs as Nur77 modulators of the Nur77-Bcl-2 apoptotic pathway” (Eur J Med Chem, 2021)
The source made the active and inactive calls. The rule behind the calls is not given here.

Tests used:
MDA-MB-231 [1] = experiment: Induction of apoptosis in human MDA-MB-231 cells assessed as PARP cleavage at 0.5 uM measured after 6 hrs by western blot assay; type: functional, cell-based
Procedure, shortened: (§1)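 Cells exposed to 0.5 µM for 6 h. Lysates resolved by SDS-PAGE and blotted to PVDF, blocked in 5% milk/TBST, probed with primary antibodies at 1:1000, ECL detection. Apoptosis scored as the densitometric ratio of cleaved PARP band to intact PARP band; mean ± SD, n = 3.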

MDA-MB-231 [2] = experiment: Induction of apoptosis in human MDA-MB-231 cells assessed as PARP cleavage at 0.5 uM measured after 6 hrs by western blot assay relative to Di(1H-indol-3-yl)(4-(trifluoromethyl)phenyl)methylium methanesulfonate; type: functional
Procedure, shortened: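 MDA-MB-231 in DMEM with 10% FBS, 0.5 µM for 6 h, then PARP western blot with 1:1000 primary antibodies and ECL. Cleaved PARP/PARP band intensity ratio expressed relative to the reference methylium methanesulfonate, whose ratio was set to 1. Mean ± SD, n = 3.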

[3] = Half life in male/female Sprague-Dawley rat at 0.5 mg/kg, iv measured for 36 hrs by LC-MS/MS analysis; type: ADME, organism-based; conditions: both, in vivo
[4] = Volume of distribution at steady state in male/female Sprague-Dawley rat at 0.5 mg/kg, iv measured for 36 hrs by LC-MS/MS analysis; type: ADME, organism-based; conditions: in vivo
Procedure, shortened: (§2)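 Sprague-Dawley rats (200–220 g), four per route group (2 male, 2 female), given 0.5 mg/kg IV or 5 mg/kg orally in DMSO/T-80/H2O (1:5:94). Heparinized blood was sampled at 5 min–36 h after IV and at 0.5, 1, 3, 4, 6, 8, 10, 12, 24 and 36 h after oral dosing. Plasma was methanol (2% HCl)-precipitated with carbamazepine internal standard and quantified by LC-MS/MS. Parameters reported as mean ± SD.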

[5] = Selectivity index, ratio of IC50 for human MCF-10A cells to IC50 for human BT-549 cells
[6] = Cmax in male/female Sprague-Dawley rat at 5 mg/kg, po measured for 36 hrs by LC-MS/MS analysis; type: ADME, organism-based; design: route oral, time 36 hrs, dose 5 mg/kg; conditions: both, in vivo
[7] = MRT(0 to t) in male/female Sprague-Dawley rat at 5 mg/kg, po measured for 36 hrs by LC-MS/MS analysis; type: ADME, organism-based; conditions: both, in vivo; procedure, shortened: as §2
[8] = MRT(0 to t) in male/female Sprague-Dawley rat at 0.5 mg/kg, iv measured for 36 hrs by LC-MS/MS analysis; type: ADME, organism-based; conditions: in vivo; procedure, shortened: as §2
MEF = experiment: Induction of apoptosis in mouse MEF cells deficient in Bcl2 assessed as PARP cleavage at 0.5 uM measured after 6 hrs by Western blot assay; type: functional, cell-based
Procedure, shortened: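 Wild-type, Nur77−/− or Bcl-2−/− mouse embryonic fibroblasts grown in DMEM with 10% FBS and treated with 0.5 µM for 6 h. PARP cleavage detected by western blot, primary antibodies at 1:1000, ECL.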

[9] = AUC (0 to t) in male/female Sprague-Dawley rat at 0.5 mg/kg, iv measured for 36 hrs by LC-MS/MS analysis; type: ADME, organism-based; design: dose 0.5 mg/kg, time 36 hrs; conditions: both, in vivo
Procedure, shortened: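 Four Sprague-Dawley rats per route (2 male, 2 female; 200–220 g) received 0.5 mg/kg IV or 5 mg/kg PO in DMSO/Tween-80/water (1:5:94). Heparinized blood was taken at 5 min–36 h after IV dosing and at 0.5, 1, 3, 4, 6, 8, 10, 12, 24 and 36 h after oral dosing. Methanol (2% HCl) precipitation with carbamazepine internal standard preceded LC-MS/MS; values are mean ± SD.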

SW-620 = experiment: Induction of apoptosis in human SW-620 cells assessed as PARP cleavage at 0.5 uM measured after 6 hrs by western blot assay; type: functional, cell-based; procedure, shortened: as §1
[10] = biological target: Nuclear receptor subfamily 4immunitygroup A member 1 (Homo sapiens, UniProt P22736); experiment: Modulation of Myc-Nur77 (unknown origin) transfected in human HEK293T cells co-transfected with Flag-tagged Bcl2 assessed as interaction of Nur77 with Bcl2 at 0.5 uM measured after 1 to 3 hrs by co-immunoprecipitation assay; type: cell-based; conditions: filed as modulator, time 1-3 hrs
Sequence of Nuclear receptor subfamily 4immunitygroup A member 1 (P22736 whole entry): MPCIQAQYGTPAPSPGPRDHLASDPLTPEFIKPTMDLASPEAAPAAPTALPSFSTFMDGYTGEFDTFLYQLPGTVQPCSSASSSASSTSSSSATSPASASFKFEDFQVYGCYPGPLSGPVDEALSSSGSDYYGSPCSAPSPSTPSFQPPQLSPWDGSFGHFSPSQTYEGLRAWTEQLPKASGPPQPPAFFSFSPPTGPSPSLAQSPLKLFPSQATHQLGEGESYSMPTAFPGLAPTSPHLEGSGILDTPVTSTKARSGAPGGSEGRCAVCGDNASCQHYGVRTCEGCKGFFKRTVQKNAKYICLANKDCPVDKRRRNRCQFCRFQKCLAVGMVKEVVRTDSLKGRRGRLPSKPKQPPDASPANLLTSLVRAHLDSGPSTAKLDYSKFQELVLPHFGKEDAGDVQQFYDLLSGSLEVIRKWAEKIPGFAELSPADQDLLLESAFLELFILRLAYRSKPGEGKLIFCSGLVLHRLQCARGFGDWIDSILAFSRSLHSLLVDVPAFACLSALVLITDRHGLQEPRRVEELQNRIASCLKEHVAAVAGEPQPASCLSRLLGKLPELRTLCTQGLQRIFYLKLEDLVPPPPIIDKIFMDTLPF
Procedure, shortened: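 HEK293T cells cotransfected with Flag-Bcl-2 and Myc-Nur77 were treated with or without 0.5 μM compound over the indicated times. They were lysed in Triton X-100 buffer with protease inhibitors; 5% of lysate was kept as input. Lysate was immunoprecipitated with anti-Flag at 4 °C for 12 h, then protein A-Sepharose for 3 h, washed three times in PBS and western blotted.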

[11] = MRT(0 to t) in female Sprague-Dawley rat at 0.5 mg/kg, iv measured for 36 hrs by LC-MS/MS analysis; type: ADME, organism-based; conditions: in vivo
[12] = Half life in male Sprague-Dawley rat at 5 mg/kg, po measured for 36 hrs by LC-MS/MS analysis; type: ADME, organism-based; conditions: in vivo
[13] = Cmax in female Sprague-Dawley rat at 5 mg/kg, po measured for 36 hrs by LC-MS/MS analysis; type: ADME, organism-based; design: route oral, time 36 hrs, dose 5 mg/kg; conditions: in vivo
[14] = Half life in female Sprague-Dawley rat at 5 mg/kg, po measured for 36 hrs by LC-MS/MS analysis; type: ADME, organism-based; conditions: in vivo
[15] = Tmax in male Sprague-Dawley rat at 5 mg/kg, po measured for 36 hrs by LC-MS/MS analysis; type: ADME, organism-based; conditions: in vivo
Procedure, shortened: (§3)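 Sprague-Dawley rats (200–220 g), three males and three females per route group. Dosed 5 mg/kg orally or 0.5 mg/kg IV as a solution in DMSO/T-80/H2O (1:5:94 by volume). Heparinized blood was drawn from 5 min to 36 h after IV and 1–36 h after oral dosing. Plasma was protein-precipitated with methanol (2% HCl) plus carbamazepine internal standard and assayed by LC-MS/MS. Parameters were taken from concentration-time data; n = 3 per sex, mean ± SD.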

[16] = Half life in female Sprague-Dawley rat at 0.5 mg/kg, iv measured for 36 hrs by LC-MS/MS analysis; type: ADME, organism-based; conditions: in vivo
[17] = Volume of distribution at steady state in male Sprague-Dawley rat at 0.5 mg/kg, iv measured for 36 hrs by LC-MS/MS analysis; type: ADME, organism-based; conditions: in vivo, read-out: Vdss; procedure, shortened: as §3
[18] = Half life in male Sprague-Dawley rat at 0.5 mg/kg, iv measured for 36 hrs by LC-MS/MS analysis; type: ADME, organism-based; conditions: in vivo
[19] = MRT(0 to t) in male Sprague-Dawley rat at 5 mg/kg, po measured for 36 hrs by LC-MS/MS analysis; type: ADME, organism-based; conditions: in vivo; procedure, shortened: as §3
[20] = AUC (0 to t) in female Sprague-Dawley rat at 5 mg/kg, po measured for 36 hrs by LC-MS/MS analysis; type: ADME, organism-based; design: dose 5 mg/kg, time 36 hrs; conditions: in vivo
Procedure, shortened: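 Sprague-Dawley rats (200–220 g), three per sex per route, were dosed at 0.5 mg/kg IV or 5 mg/kg PO in DMSO/Tween-80/water (1:5:94). Heparinized blood was drawn from 5 min to 36 h after IV dosing and from 1 h to 36 h after oral dosing. Plasma was deproteinized with methanol (2% HCl) plus carbamazepine internal standard, measured by LC-MS/MS, and reported as mean ± SD.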

[21] = MRT(0 to t) in male Sprague-Dawley rat at 0.5 mg/kg, iv measured for 36 hrs by LC-MS/MS analysis; type: ADME, organism-based; conditions: in vivo

CS(=O)(=O)[O-].Cn1cc([C+](c2ccc(C(F)(F)F)cc2)c2c[nH]c3ccccc23)c2ccccc21
Activity (MDA-MB-231 [1]): Active
fold change (FC) (MDA-MB-231 [2]): 8.93
half-life [3]: 2.66 h
Vdss [4]: 3.69 L/kg
Ratio IC50 [5]: 40
Cmax [6]: 57.9 ng/mL
MRT last at 36 h [7]: 9.59 h
MRT [8]: 0.56 h
Activity (MEF): inactive
AUC(0-t) at 36 h [9]: 501 ng·h/mL
Activity (SW-620): Active
Activity [10]: Active

CS(=O)(=O)[O-].FC(F)(F)c1ccc([C+](c2c[nH]c3ccccc23)c2c[nH]c3ccccc23)cc1
MRT [11]: 3.59 h
half-life [12]: 5.28 h
Cmax [13]: 203 ng/mL
half-life [14]: 6.81 h
Tmax [15]: 5.33 h
half-life [16]: 5.91 h
Vd [17]: 2.56 L/kg
half-life [18]: 4.05 h
MRT last at 36 h [19]: 12.3 h
AUC(0-t) at 36 h [20]: 3950 ng·h/mL
MRT last at 36 h [21]: 4.31 h
